Experimental data collected from several papers.
Compare with care: the assays were run in different laboratories.
Target: Sigma non-opioid intracellular receptor 1 (SIGMAR1, Homo sapiens, UniProt Q99720)

CC(C)(C)Oc1cc(CCC(C)(C)N2Cc3ccc(S(C)(=O)=O)cc3C2)ccc1O has a Ki of 63 nM (ligand displacement, radioligand; cell membranes).
The Ki of CCCn1nc(C(=O)N2CCCCC2)c2c1CCC(N1CCN(c3ccc([N+](=O)[O-])cc3)CC1)C2 (stereo not drawn) is reported as 1590 nM (ligand displacement, radioligand).
The Ki of COc1ccccc1N1CCN(CCCCNC(=O)c2cc3cc(OCCF)ccc3[nH]2)CC1 is reported as > 10000 nM (cell-free assay).
For CCCn1nc(C(=O)N(C)C)c2c1CCC(NCc1ccc(Cl)cc1)C2 (stereo not drawn), the Ki was > 10000 nM (ligand displacement, radioligand).
The Ki of COc1ccccc1N1CCN(CCCCNC(=O)c2cc3cc(O)ccc3[nH]2)CC1 is reported as > 10000 nM (cell-free assay).
The Ki of CCCn1nc(C(=O)N2CCCCC2)c2c1CCC(NCCN1CCCCC1)C2 (stereo not drawn) is reported as > 10000 nM (ligand displacement, radioligand).
For COc1ccc2ccn(CCCCN3Cc4cc(OC)c(OC)cc4C3)c2c1, the Ki was 70 nM (ligand displacement, radioligand; cell membranes).
For CCN(CC)CCCC(C)Nc1ccnc2cc(Cl)ccc12 (stereo not drawn), the Ki was 741 nM (ligand displacement, radioligand).
The Ki of COc1ccc2ccn(CCCCN3CCc4cc(OC)c(OC)cc4C3)c2c1 is reported as 357 nM (ligand displacement, radioligand; cell membranes).
OCCCN1CC[C@@H]2C[C@H]1c1cc(-c3ccc(C(F)(F)F)cc3)ccc12 has a Ki of 167 nM (ligand displacement, radioligand).
The Ki of COc1ccc2[nH]c(C(=O)NC/C=C/CN3CCN(c4ccccc4OC)CC3)cc2c1 is reported as > 10000 nM (cell-free assay).
With COc1cc2c(cc1OC)CN(CCCCn1ccc3c(OC)cccc31)CC2 the Ki was 259 nM (ligand displacement, radioligand; cell membranes).
